Source: PubChem BioAssay (Broad Institute)
Hits are enriched below; roughly 1.5% of the tested compounds scored in any of these assays.
LANA-H2A inh = blockers of LANA interaction with H2A/H2B – biochemical, FP readout, HTS, primary screen | cell-free LANA-H2A/H2B peptide, fluorescence polarization | inhibition, % (test concentration not listed) | 320,000 tested, 0.6% active | AID 2629, 2010; in the data active means inhibition mostly above about 10%, no sharp cut-off; inactive means mostly below about 6.7%
Keap1 Nrf2 FP = Keap1-Nrf2 protein-protein interaction inhibitors, primary screen, biochemical, fluorescence polarization, single point; Keap1 Kelch-Nrf2 peptide fluorescence polarization, 1536-well; inhibition, % at 9.4 µM; 340,000 tested, 0.15% active; AID 504523, 2011; in the data active means inhibition above about 12%;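 further: human Keap1 Kelch domain with fluorescein labeled Nrf2 9mer peptide probe; higher means more block of Keap1 binding to Nrf2 peptide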
Target sequence (Q14145 whole entry, looked up, the tested form may be a part): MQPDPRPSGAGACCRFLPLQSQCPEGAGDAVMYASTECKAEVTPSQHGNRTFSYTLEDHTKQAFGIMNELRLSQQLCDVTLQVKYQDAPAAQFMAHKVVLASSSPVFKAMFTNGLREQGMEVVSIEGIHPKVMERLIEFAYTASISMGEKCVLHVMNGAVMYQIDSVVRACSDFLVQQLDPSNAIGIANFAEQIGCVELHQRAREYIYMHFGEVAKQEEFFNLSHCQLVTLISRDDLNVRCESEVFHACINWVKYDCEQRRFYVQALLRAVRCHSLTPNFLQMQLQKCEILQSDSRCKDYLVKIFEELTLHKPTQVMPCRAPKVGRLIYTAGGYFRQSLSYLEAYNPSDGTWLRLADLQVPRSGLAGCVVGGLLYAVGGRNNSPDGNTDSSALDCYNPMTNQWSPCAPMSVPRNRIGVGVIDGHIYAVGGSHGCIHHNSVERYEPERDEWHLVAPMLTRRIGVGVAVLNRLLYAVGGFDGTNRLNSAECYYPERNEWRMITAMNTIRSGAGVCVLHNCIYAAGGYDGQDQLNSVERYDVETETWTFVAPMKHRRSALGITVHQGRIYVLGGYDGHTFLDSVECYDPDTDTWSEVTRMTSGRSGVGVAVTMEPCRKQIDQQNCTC
CAL PDZ FP-1 = untagged CAL PDZ binding inhibitors, primary screen, biochemical, fluorescence polarization, HTS | Golgi-associated PDZ and coiled-coil motif-containing protein (Homo sapiens), Q9HD26 | purified CAL PDZ, TMR-peptide fluorescence polarization, 1 h | inhibition, % at 24.9 µM | 300,000 tested, 0.92% active | AID 602252, 2012;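 active means mean inhibition of at least 30% with at least half of replicates also reaching 30%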
CaV13 ICDI inh = Primary screen for inhibitors of IQ motif and Ca2+-dependent inactivation inhibitor domain binding in CACNA1D, Förster resonance energy transfer in living cells, … | HEK cells, CFP/YFP FRET ICDI-IQ, plate reader, 10 min; percent FRET-ratio fall versus neutral wells | inhibition, % at 12.3 µM | 340,000 tested, 0.098% active | AID 743397;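 active means mean replicate inhibition of at least 30% and at least 1% of replicates passing that level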
CAL PDZ FP-2 = CAL PDZ peptide-binding inhibitors, primary screen, biochemical, fluorescence polarization, Cer-tagged CAL PDZ, HTS | Golgi-associated PDZ and coiled-coil motif-containing protein (Homo sapiens), Q9HD26 | purified CAL PDZ, TMR-peptide fluorescence polarization, 1 h | inhibition, % at 20 µM | 330,000 tested, 0.02% active | AID 504414, 2011;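 active means highest replicate inhibition of at least 40%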
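Control set: unlabelled peptide and DMSO controls / Material: purified CerCALP PDZ construct / Timing: 1 h incubation at room temperature before polarization reading / Doses: 20 µM, one dose / Detection: fluorescence polarization (mP)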
C-LANA FP = inhibitors of KSHV C-LANA binding to DNA, primary screen, biochemical, fluorescence polarization, FAM-LBS DNA, MBP-C-LANA, single point. AID 504423, 2011. Kaposi's sarcoma herpesvirus LANA C-terminal domain (residues 932-1162) DNA binding. 340,000 tested, 0.078% active. inhibition, % at 9 µM;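 active means highest replicate inhibition at or above 60% at 9 µM, even if other replicates fall short; inactive means all replicates below 60% inhibition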
Hits are given with their value; . = inactive; / = no result shown; + = active, no number; ! = not confirmed by another sample.

SMILES	LANA-H2A inh	Keap1 Nrf2 FP	CAL PDZ FP-1	CaV13 ICDI inh	CAL PDZ FP-2	C-LANA FP
C=CCN=C1NC(c2ccccc2)C(C(=O)OC)=C(C)N1C (centres undefined)	/	/	/	.	/	/
CCn1cc(C(=O)OCC(=O)c2cc(C)n(-c3cccc(C(F)(F)F)c3)c2C)c(=O)c2ccc(C)nc21	54	.	.	.	.	.
CN(C)c1ccc(/C=N/NC(=O)CSc2ccccn2)cc1	.	.	.	.	.	.
CC(NC(=O)c1cc(-c2ccccc2)nc2ccccc12)C1CCCO1 (centres undefined)	.	/	/	/	/	/
CC(=O)C1=C(O)C(=O)N(c2ccc(C(=O)O)cc2)C1c1ccc([N+](=O)[O-])cc1 (centres undefined)	13.1	.	.	.	.	.
Cc1[nH][nH]c(=O)c1N=Nc1ccccc1Cl	.	.	/	.	.	/
Cc1ccsc1/C=C/c1ccc2cccc(O)c2n1	.	.	.	.	.	.
CCOC(=O)C1=CCN(S(=O)(=O)c2ccc(Cl)cc2)C1c1cccc(Br)c1 (centres undefined)	/	/	/	.	/	/
Cc1cc(C)cc(N2CC(C(=O)Nc3cc(C)on3)CC2=O)c1 (centres undefined)	.	.	.	.	.	.
OC(c1ccccc1)(c1ccccc1)C1CCN(CCCOc2ccc(C(F)(F)F)cc2)CC1	/	/	/	.	/	/
O=C(c1cc([N+](=O)[O-])cc([N+](=O)[O-])c1)N(Cc1nnc(-c2ccccc2Cl)o1)C1CC1	.	.	.	.	.	.
COc1ccccc1C(=O)C1Nc2ccccc2-c2nnc(SC)nc2O1 (centres undefined)	21	.	.	.	.	.
CC(C)Sc1nnc(NC(=O)c2ccco2)s1	.	.	56	.	.	.
COCCCNC(=O)[C@@H](Cc1ccccc1)NC(=O)[C@H]1O[C@@H](n2ccc(=O)[nH]c2=O)[C@H](O)[C@@H]1O	/	/	/	.	/	/
CC(C)Oc1ccc2nnnn2n1	.	.	130	/	/	.
CNC(=O)N(O)C1N(C)C(=O)N(CC(=O)OC)C1(C)C (centres undefined)	.	.	.	.	.	.
Cc1ccc(-c2ccc(/C=C(\C#N)C(=O)Nc3cc(C)nn3-c3ccccc3)o2)cc1	23	/	/	/	/	/
CCOc1ccc(C(=O)NC(C)C2COc3ccccc3O2)cc1 (centres undefined)	36	.	.	.	.	.
CCOc1cc(/C=N/NC(=O)c2ccncc2)cc(Cl)c1OS(C)(=O)=O	.	.	54	.	.	.
COc1ccc(C(=O)NCC(=O)OCC(=O)Nc2sccc2C#N)cc1OC	.	.	61	.	.	.
Cn1ccnc1C(=O)C1CCCN(Cc2cn[nH]c2-c2ccc(-c3ccccc3)cc2)C1 (centres undefined)	18.0	.	.	.	.	.
c1ccc(-c2ccc3nnnn3n2)cc1	.	.	.	.	.	.
COC(=O)c1cc2c(c3c4cc(C)ccc4n(S(=O)(=O)c4ccc(C)cc4)c13)C(=O)N(Cc1ccccc1OC)C2	/	/	/	.	/	/
Nc1cc(=O)[nH]c(SCC(=O)Nc2ccc(Oc3ccccc3)cc2)n1	16.3	.	.	.	.	.
COc1cc(/C=C2\SC(=Nc3cccnc3)NC2=O)cc(OC)c1OC	27	/	/	.	/	/
SMILES	LANA-H2A inh	Keap1 Nrf2 FP	CAL PDZ FP-1	CaV13 ICDI inh	CAL PDZ FP-2	C-LANA FP
C[C@@H]1COc2cc(NCCCN3CCOCC3)ccc2S(=O)(=O)N1	/	/	/	.	/	/
CC(C)CCNC1c2ccccc2C(=O)N1Cc1ccccc1 (centres undefined)	.	.	88	.	/	.
CCOC(=O)N1CCC(N2C(=O)c3ccccc3C2Nc2ccc(C)cc2)CC1 (centres undefined)	.	.	.	.	.	.
Cc1ccccc1C(=O)Nc1ccc(N(C)C)c2ccccc12	.	.	.	.	.	.
CC(C)(O)CN(C(=O)C(c1ccccc1)c1ccccc1)C1CCCCC1	/	.	30.7	.	.	.
COc1ccc(OC)c(NC(=O)CSc2ccccc2)c1	.	.	54	.	/	.
CCOc1ncccc1C(=O)OCC(=O)N(CC(C)C)C1CCS(=O)(=O)C1 (centres undefined)	.	.	57	.	.	.
CC(C)CC(NC(=O)C(NC(=O)OC(C)(C)C)C(C)C)C(=O)NC(CCC(=O)OCc1ccccc1)C(N)=O (centres undefined)	21.0!	.	.	.	.	.
Cn1c(=S)[nH]c2scc(-c3cccs3)c2c1=O	/	.	66	.	.	.
CCN(Cc1nc2cc(Cl)ccc2c(=O)[nH]1)C(=O)c1cccc(OCc2c(C)noc2C)c1	91	.	.	.	.	.
Cc1ccc(NC(=O)COC(=O)Cn2ccc(=O)[nH]c2=O)cc1C	.	.	40	.	.	.
Cc1ccc(S(=O)(=O)NC23CC4CC(CC(C4)C2)C3)cc1	.	.	/	.	.	.
COc1ccccc1OCC(=O)NNc1c2ccccc2nc2ccccc12	.	.	.	.	.	.
CCCCN(C(=O)CCCc1nc2ccccc2s1)c1c(N)n(CC(C)C)c(=O)[nH]c1=O	176	.	/	.	.	.
COc1ccc(OC)c(NC(=O)N2CCCC(C)C2)c1 (centres undefined)	.	.	.	.	.	.
COC(=O)C1=C(C)N(C)C(=NCC2CC2)NC1c1cccc(C(F)(F)F)c1 (centres undefined)	/	/	/	.	/	/
CN(C)c1ccc(C(=O)c2ccc(O)cc2O)cc1	.	.	.	/	/	.
CN1C(C(=O)Nc2ccccn2)=C(O)c2sccc2S1(=O)=O	39.4!	.	.	.	.	.
CCOC(=O)c1cccc(NC(=O)CCS(=O)(=O)c2cccs2)c1	.	.	.	.	/	.
COc1ccc(CCN2CC(C(=O)N(C)Cc3ccccc3OC)CCC2=O)cc1 (centres undefined)	12	.	.	.	.	.
COc1cc(C=NN=c2sc3ccccc3n2C)ccc1OCCO	/	/	/	.	/	/
C#CCN1CC(COc2ccccc2)Oc2cccc(Oc3ccc(OC)cc3)c2S1(=O)=O (centres undefined)	/	/	/	.	/	/
COc1ccc(NC(=O)C#Cc2ccccc2)cc1	.	.	63	.	.	.
O=C1C=C(O)c2c(O)cc(O)c(O)c2C1=O	.	19	.	/	.	117
COc1cc(/C=N/NC(=S)NCC2CCCO2)cc(OC)c1OC (centres undefined)	.	.	35.7	.	.	.
COc1ccc(CNc2nc3nc(-c4ccccc4)cc(=O)n3[nH]2)cc1OC	.	.	40	/	.	.
